Test results from publication PMC3367204 (Nucleic Acids Research, 2012).
In brackets after ≈: the same amount, converted by molar mass. Like-named read-outs stand apart in the source and are kept apart here.

Assays:
[1] = test system: E. coli mutant L4: Lys63Glu; assay: Sensitivity to telithromycin of E. coli cells; format: cell-based; conditions: Escherichia coli, read-out: IC50 (growth inhibition)
Method in brief: (§1)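 Preculture at OD560 0.700 is diluted into LB and grown at 37°C with or without test compound, until the untreated culture reaches OD560 0.700. IC50 is the concentration that lowers OD to halfway between 0.700 and the bottom plateau of the dose curve. Means of three independent experiments.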

[2] = test system: E. coli mutant L22: Δ82–84; assay: Sensitivity to telithromycin of E. coli cells; format: cell-based; conditions: Escherichia coli, read-out: IC50 (growth inhibition)
Method in brief: as §1

[3] = test system: 23S rRNA of complex C prepared from E. coli ribosomes; assay: Footprinting; format: binding, Escherichia coli
Method in brief: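 Complex C (10 pmol; 100 nM) is incubated at 25°C in buffer B (50 mM HEPES/KOH pH 7.2, 4.5 mM Mg acetate, 150 mM NH4Cl, 5 mM DTT), optionally with 100 µM spermine. […] Probing uses DMS, kethoxal or CMCT, with 23S rRNA read by primer extension on 6% polyacrylamide/7 M urea gels. Band intensity is normalized to the no-compound control; means of three runs.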

E. coli mutant U754A = assay: Sensitivity to telithromycin of E. coli cells; format: cell-based; conditions: Escherichia coli, MUTANTU754A, read-out: IC50 (growth inhibition)
Method in brief: as §1

[4] = target: T1, complex C prepared from E. coli ribosomes (PTase activity) (Escherichia coli, UniProt P60723+P61175); assay: Puromycin reaction; format: biochemical; conditions: 2 μΜ telithromycin, 200 μΜ puromycin, buffer A, 25°C
Method in brief: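 Complex C from E. coli ribosomes reacts with 200 µM puromycin at 25°C in buffer A (100 mM Tris/HCl pH 7.2, 4.5 mM Mg acetate, 150 mM NH4Cl), alone or with 2 µM test compound or 2 µM tylosin. AcPhe-puromycin formation is followed over time. Means of three independent experiments.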

[5] = target: complex C containing ribosomes mutated in ribosomal protein L22: Δ82–84 (Escherichia coli, UniProt P60723+P61175, DEL82-84); assay: Kinetics of telithromycin binding to complex C by competition with tylosin; conditions: for Kd: L22: Δ82–84, 4.5 mM Mg^2+, 150 mM NH4^+
[6] = target: complex C containing ribosomes with mutated 23S rRNA U754A (Escherichia coli, UniProt P60723+P61175); assay: as above; conditions: for Kd: U754A, 4.5 mM Mg^2+, 150 mM NH4^+
wild-type E. coli cells = assay: Sensitivity to telithromycin of E. coli cells; format: cell-based; conditions: Escherichia coli, read-out: IC50 (growth inhibition)
Method in brief: as §1

[7] = target: complex C (poly(U)-programmed E. coli ribosomes), wild-type (Escherichia coli, UniProt P60723+P61175); format: binding; conditions: for Kd: Wild-type; for Kd / koff: 4.5 mM Mg^2+, 150 mM NH4^+; for koff: read-out: koff,T, Wild-type
E. coli mutant U2609C = assay: Sensitivity to telithromycin of E. coli cells; format: cell-based; conditions: Escherichia coli, MUTANTU2609C, read-out: IC50 (growth inhibition)
Method in brief: as §1

[8] = test system: complex C containing ribosomes with mutated 23S rRNA U2609C; assay: Kinetics of telithromycin binding to complex C by competition with tylosin; design: species or system Escherichia coli
[9] = target: complex C containing ribosomes mutated in ribosomal protein L4: Lys63Glu (Escherichia coli, UniProt P60723+P61175, K63E); assay: as above; conditions: for Kd: L4: Lys63Glu, 4.5 mM Mg^2+, 150 mM NH4^+
[10] = target: T1, complex C prepared from E. coli ribosomes (PTase activity); conditions: 4.5 mM Mg^2+ and 150 mM NH4^+; cited from earlier work
[11] = C*T (final site), 4.5 mM Mg^2+ 150 mM NH4^+
[12] = C*T (final site), 4.5 mM Mg^2+ 150 mM NH4^+ 100 μΜ spermine
[13] = CT (initial site, 5 s), 4.5 mM Mg^2+ 150 mM NH4^+
[14] = CT (initial site, 5 s), 4.5 mM Mg^2+ 150 mM NH4^+ 100 μΜ spermine

CC[C@H]1OC(=O)[C@H](C)C(=O)[C@H](C)[C@@H](O[C@@H]2O[C@H](C)C[C@H](N(C)C)[C@H]2O)[C@](C)(OC)C[C@@H](C)C(=O)[C@H](C)[C@H]2N(CCCCn3cnc(-c4cccnc4)c3)C(=O)O[C@]12C [telithromycin]
IC50 [1]: 12 ± 2.1 µg/mL (≈ 14.8 µM)
IC50 [2]: 50 ± 6.5 µg/mL (≈ 61.6 µM)
Relative reactivity of 23S rRNA residue A752 (ratio to complex C) [3, 11]: 0.30 ± 0.02 ^*^, **
Relative reactivity of 23S rRNA residue A789 (ratio to complex C) [3, 11]: 0.89 ± 0.08
Relative reactivity of 23S rRNA residue A2058 (ratio to complex C) [3, 11]: 0.25 ± 0.03 ^*
Relative reactivity of 23S rRNA residue A2059 (ratio to complex C) [3, 11]: 0.42 ± 0.03 ^*
Relative reactivity of 23S rRNA residue A2062 (ratio to complex C) [3, 11]: 1.28 ± 0.15 ^*
Relative reactivity of 23S rRNA residue C2611 (ratio to complex C) [3, 11]: 0.60 ± 0.08 ^*
Relative reactivity of 23S rRNA residue G2505 (ratio to complex C) [3, 11]: 0.78 ± 0.11 ^*
Relative reactivity of 23S rRNA residue U790 (ratio to complex C) [3, 11]: 0.85 ± 0.08 ^*^, **
Relative reactivity of 23S rRNA residue U2609 (ratio to complex C) [3, 11]: 0.72 ± 0.04 ^*^, **
Relative reactivity of 23S rRNA residue A752 (ratio to complex C) [3, 12]: 0.87 ± 0.07 ^*
Relative reactivity of 23S rRNA residue A789 (ratio to complex C) [3, 12]: 0.93 ± 0.08
Relative reactivity of 23S rRNA residue A2058 (ratio to complex C) [3, 12]: 0.38 ± 0.02 ^*^, **
Relative reactivity of 23S rRNA residue A2059 (ratio to complex C) [3, 12]: 0.57 ± 0.03 ^*^, **
Relative reactivity of 23S rRNA residue A2062 (ratio to complex C) [3, 12]: 1.15 ± 0.14
Relative reactivity of 23S rRNA residue C2611 (ratio to complex C) [3, 12]: 0.97 ± 0.05
Relative reactivity of 23S rRNA residue G2505 (ratio to complex C) [3, 12]: 0.85 ± 0.06 ^*
Relative reactivity of 23S rRNA residue U790 (ratio to complex C) [3, 12]: 0.93 ± 0.08**
Relative reactivity of 23S rRNA residue U2609 (ratio to complex C) [3, 12]: 0.90 ± 0.08
Relative reactivity of 23S rRNA residue A752 (ratio to complex C) [3, 13]: 0.65 ± 0.05
Relative reactivity of 23S rRNA residue A789 (ratio to complex C) [3, 13]: 0.78 ± 0.07
Relative reactivity of 23S rRNA residue A2058 (ratio to complex C) [3, 13]: 0.20 ± 0.02
Relative reactivity of 23S rRNA residue A2059 (ratio to complex C) [3, 13]: 0.38 ± 0.03
Relative reactivity of 23S rRNA residue A2062 (ratio to complex C) [3, 13]: 1.33 ± 0.18
Relative reactivity of 23S rRNA residue C2611 (ratio to complex C) [3, 13]: 0.60 ± 0.09
Relative reactivity of 23S rRNA residue G2505 (ratio to complex C) [3, 13]: 0.65 ± 0.09
Relative reactivity of 23S rRNA residue U790 (ratio to complex C) [3, 13]: 0.60 ± 0.07
Relative reactivity of 23S rRNA residue U2609 (ratio to complex C) [3, 13]: 0.95 ± 0.07
Relative reactivity of 23S rRNA residue A752 (ratio to complex C) [3, 14]: 0.75 ± 0.05
Relative reactivity of 23S rRNA residue A789 (ratio to complex C) [3, 14]: 0.82 ± 0.08
Relative reactivity of 23S rRNA residue A2058 (ratio to complex C) [3, 14]: 0.30 ± 0.01
Relative reactivity of 23S rRNA residue A2059 (ratio to complex C) [3, 14]: 0.45 ± 0.05
Relative reactivity of 23S rRNA residue A2062 (ratio to complex C) [3, 14]: 1.20 ± 0.14
Relative reactivity of 23S rRNA residue C2611 (ratio to complex C) [3, 14]: 0.98 ± 0.05
Relative reactivity of 23S rRNA residue G2505 (ratio to complex C) [3, 14]: 0.72 ± 0.07
Relative reactivity of 23S rRNA residue U790 (ratio to complex C) [3, 14]: 0.70 ± 0.07
Relative reactivity of 23S rRNA residue U2609 (ratio to complex C) [3, 14]: 0.97 ± 0.07
IC50 (E. coli mutant U754A): 14.8 ± 2.5 µg/mL (≈ 18.2 µM)
Inhibition of AcPhe-puromycin synthesis [4]: fails to inhibit
Kd ([5]; K*T): 210 ± 30.9 nM
Kd ([5]; KT): 530 ± 42 nM
Enhancement in dissociation rate constant koff,T by mutation ([5]; L22: Δ82–84 vs wild-type): about 4 fold
Increase in overall dissociation constant K*T by mutation ([5]; L22: Δ82–84 vs wild-type): 25 fold
Reduction in association rate constant kon,T by mutation ([5]; L22: Δ82–84 vs wild-type): 10 fold
koff ([5]; read-out: koff,T): 0.0005 s⁻¹
Kd ([6]; K*T): 22.6 ± 3.22 nM
Kd ([6]; KT): 604 ± 45 nM
Effect of mutation on koff,T constant ([6]; U754A vs wild-type): doubling
IC50 (wild-type E. coli cells): 4 ± 0.8 µg/mL (≈ 4.93 µM)
Reversal of inactivation of complex C by tylosin ([7]; 4 μΜ tylosin, telithromycin >10 μΜ): entirely reversed
Decrease of kon,T value by polyamines ([7]; 100 μΜ spermine or 50 μΜ spermine and 2 mM spermidine vs no polyamines): 83%
Kd ([7]; K*T, 50 μΜ spermine, 2 mM spermidine): 75.7 ± 8.8 nM
Kd ([7]; K*T, 100 μΜ spermine): 91.4 ± 11.2 nM
Kd ([7]; KT, 50 μΜ spermine, 2 mM spermidine): 1714 ± 13 nM
Kd ([7]; KT, 100 μΜ spermine): 2500 ± 185 nM
Kd ([7]; KT, initial low-affinity site): 500 ± 44 nM
koff.T lower than the rate constant for drop off (Lovmar et al.) ([7]; compared with drop off rate constant of ref 3): 10 times
Increase of KT* value by polyamines ([7]; polyamine buffer vs no polyamines): 10 fold
Decrease in the affinity of telithromycin for the initial site by spermine ([7]; presence of spermine): 5 fold
koff [7]: 0.000137 s⁻¹
koff ([7]; 100 μΜ spermine): 4.83e-05 s⁻¹
IC50 (E. coli mutant U2609C): 41.6 ± 4.3 µg/mL (≈ 51.2 µM)
Enhancement of overall constant Κ*T by mutation ([8]; U2609C vs wild-type): 20 fold
koff,T ([8]; U2609C, 4.5 mM Mg^2+, 150 mM NH4^+): 0.0395 ± 0.0031 min^_1
Kd ([8]; read-out: K*T, U2609C, 4.5 mM Mg^2+, 150 mM NH4^+): 148 ± 18.9 nM
Kd ([8]; read-out: KT, U2609C, 4.5 mM Mg^2+, 150 mM NH4^+): 536 ± 43 nM
Kd ([9]; K*T): 12 ± 2.67 nM
Kd ([9]; KT): 470 ± 48 nM
koff ([9]; read-out: koff,T): 0.000127 s⁻¹

CC[C@H]1OC(=O)C[C@@H](O)[C@H](C)[C@@H](O[C@@H]2O[C@H](C)[C@@H](O[C@H]3C[C@@](C)(O)[C@@H](O)[C@H](C)O3)[C@H](N(C)C)[C@H]2O)[C@@H](CC=O)C[C@@H](C)C(=O)/C=C/C(C)=C/[C@@H]1CO[C@@H]1O[C@H](C)[C@@H](O)[C@@H](OC)[C@H]1OC [tylosin]
Inhibition of AcPhe-puromycin synthesis [10]: inhibits
